# Screens from PubChem BioAssay.
# Yeast tox: yeast growth toxicity, wild-type and mutant, primary screen, cytotoxicity control for eIF2B function restoration project, wild-type and eIF2Bepsilon R284H mutant, A595; hit rate 0.3% among 30,000; S. cerevisiae wild-type growth, A595 turbidity, 16 h; growth inhibition, % at 25 µM (by protocol);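 active = mutant and wild-type yeast strains alike exhibit over 30% growth inhibition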;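 note: 0% = untreated cell controls and 100% = YPD media blanks without cells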
#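 Schedule: 16 h growth with compound, 30 °C. System: yeast, wild-type or eIF2Bepsilon-R284H mutant. Doses: one dose, 25 µM compound[…]. Buffer or medium: YPD. Signal: turbidity measured as absorbance at 595 nm. Read-out basis: growth inhibition (%) versus cell controls and blanks.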
# FXIIa single: human FXIIa protease inhibitors, primary screen, biochemical, single well; Coagulation factor XII (Homo sapiens), P00748; purified human FXIIa, AMC substrate fluorescence, 2 h; inhibition, % at 10 µM; hit rate 0.2% among 33,000; AID 701, 2007; in the data active = inhibition above about 30%;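 note: 0% = enzyme with vehicle only and 100% = no enzyme blank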
# FXIa inh: human FXIa protease inhibitors, primary screen, biochemical, single compound per well; purified human FXIa, fluorogenic AMC substrate cleavage; Coagulation factor XI (Homo sapiens), P03951; AID 687, 2007; hit rate 0.3% among 33,000; inhibition, % at 10 µM;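 active = inhibition above 40% in the primary screen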;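 note: 0% = enzyme without compound and 100% = blank wells lacking enzyme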
# Target sequence (P03951 19-387 limits assumed): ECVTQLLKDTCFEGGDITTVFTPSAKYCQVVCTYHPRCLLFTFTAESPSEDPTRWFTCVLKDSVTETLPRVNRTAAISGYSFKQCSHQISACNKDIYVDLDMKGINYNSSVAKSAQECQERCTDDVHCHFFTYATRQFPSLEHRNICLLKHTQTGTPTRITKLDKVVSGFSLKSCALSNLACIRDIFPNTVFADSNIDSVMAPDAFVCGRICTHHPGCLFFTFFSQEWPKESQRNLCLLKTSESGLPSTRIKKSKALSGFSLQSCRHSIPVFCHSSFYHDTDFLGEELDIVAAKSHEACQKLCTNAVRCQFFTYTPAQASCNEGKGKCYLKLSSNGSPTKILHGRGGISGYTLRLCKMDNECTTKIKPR
# Target sequence (P03951 388-625 limits assumed): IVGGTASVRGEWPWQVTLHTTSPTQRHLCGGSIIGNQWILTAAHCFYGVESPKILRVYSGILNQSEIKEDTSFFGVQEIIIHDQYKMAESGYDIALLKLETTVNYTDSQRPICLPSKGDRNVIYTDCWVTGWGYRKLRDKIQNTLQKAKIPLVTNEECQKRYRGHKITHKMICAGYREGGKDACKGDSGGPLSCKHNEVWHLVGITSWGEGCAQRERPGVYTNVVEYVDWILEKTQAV
# The depositor's hits bear a star; . = no result given. Hits are enriched below; roughly 0.42% of the tested compounds scored in any of these assays.
SMILES,Yeast tox,FXIIa single,FXIa inh
NC(=S)N/N=C/c1ccc(-c2ccc(Cl)c(Cl)c2)o1,30.0*,9.4,3.4
O=C1C(=O)c2ccc(-c3ccccc3)cc2-c2ccccc21,37.6,.,.
O=C(Oc1cccc(-n2cnnn2)c1)c1ccco1,.,46.6*,45.1*
O=C(OCn1ncc(Br)c(Br)c1=O)c1c(F)cccc1F,81.6*,5.4,5.5
CCOC(=O)C1=C(N)N2C(=O)C(C)SC2=C(C(=O)OCC)C1c1ccccc1 (centres undefined),-20.6,.,.
CCCCCCCCCCn1c2c(c(=N)c3c1CCC3)CCC2,78.9*,1.1,-3.4
O=C(c1ccc(F)cc1)N1CCN(C(=O)c2cccnc2)CC1,.,10.2,49.8*
CC1=CC(=NOC(=O)c2cccc([N+](=O)[O-])c2)C=C(C)C1=O,30.4,51.2*,7.9
CCOC(=O)c1c(NC(C)=O)sc2c1CCC(C=NCCCN(CC)CC)=C2Sc1ccccc1,.,-12.2,0.7
CCc1c(C)c(C#N)c2nc3ccccc3n2c1NCc1ccco1,22.3,-0.8,-0.2
CN1CCN(C2=Cc3ccccc3Sc3cc(F)c(F)cc32)CC1,94.2*,.,.
CCc1ccccc1NC(=O)Cn1nc(C(F)(F)F)c2c1CCC2,.,0.9,-3.0
CCOC(=O)c1c(NC(=O)c2c(Br)cnn2CC)sc(C)c1C,-16.8,5.2,0.0
CCN(c1ccccc1)S(=O)(=O)c1ccc(F)cc1C,5.7,.,.
Cc1ccc(N=c2ssnc2Cl)cc1,.,-0.3,4.5
CCCCOC(=O)Nc1cc(OC)c(Cl)cc1OC,2.1,-2.2,-3.1
O=S(=O)(Nc1ccc(S(=O)(=O)Nc2cccc3ccccc23)cc1)c1ccccc1,-2.7,5.5,-3.9
CCOc1ccc2nc(NCCCNS(=O)(=O)c3ccccc3)c(C#N)cc2c1,15.5,.,.
CN1CCN(CCCN2c3ccccc3Sc3ccc(C(F)(F)F)cc32)CC1,.,5.8,4.8
CC1(C)c2ssc(=S)c2-c2ccccc2N1C(=O)c1ccco1,-34.1,33.9*,3.9
O=C(CSc1ncn[nH]1)NCCOc1ccccc1,.,-1.2,-2.4
Cc1ccc(Nc2cc(C)nn2-c2nc(C)cc(C)n2)cc1,.,6.7,5.4
O=C(NCc1ccccc1)C1CCCN(S(=O)(=O)c2cccc3nonc23)C1 (centres undefined),-3.1,9.3,61.1*
NC(=S)N/N=C\c1ccc(-c2cccc(Cl)c2Cl)o1,.,9.3,5.8
CCn1nc(CC(=O)Nc2nnc(CC(=O)N3CCCC3)s2)c2ccccc2c1=O,12.1,-15.1,65.7*
SMILES,Yeast tox,FXIIa single,FXIa inh
Cc1ccc(Nc2cc(C)nn2-c2nc(C)cc(=O)[nH]2)cc1,78.3*,-16.8,-3.5
O=C(Nc1nccs1)C1(S(=O)(=O)c2ccc(Cl)cc2)CC1,25.8,.,.
CCOC(=O)N1CCC2(CC1)C(C#N)=C(N)OC1=C2C(=O)CC(C)C1 (centres undefined),.,8.9,2.4
COc1cccc(-c2cc(C(=O)NCCCn3ccnc3)no2)c1,20.7,8.1,-9.0
CC1CCCC(NC(=O)CSc2nnnn2C)C1C (centres undefined),.,5.6,-1.5
O=C(Nc1ccccc1)C1CC=CCC1C(=O)OCC1CCCO1 (centres undefined),33.3*,.,.
Fc1cccc(-c2cc3nc(-c4ccccc4)cc(N4CCC5(CC4)OCCO5)n3n2)c1,.,-23.1,-13.0
CC1=C(C)/C(=N\OS(=O)(=O)c2ccccc2)C=CC1=O,99.6*,9.3,4.2
COC(=O)c1sc(NC(C)=O)c(C(=O)OC)c1C,22.4,.,.
Cc1cc(NC(=O)c2cc(-c3cccs3)on2)no1,30.7*,5.0,3.7
Cc1ccc(C2=[N+]([O-])C3(CCCCC/C3=N\NC(N)=S)N(O)C2(C)C)o1 (centres undefined),11.5,3.1,11.5
Cc1ccc(S(=O)(=O)O/N=C2\CCCc3ccccc32)cc1,.,11.1,3.2
O=C(Oc1nsnc1N1CCOCC1)c1ccccc1,.,62.6*,65.8*
OCCCn1c(-c2ccccc2)nc(=S)c2c1CCCC2,.,7.3,42.9*
Cc1nc(SCC(=O)NCCc2ccccc2)nc(C)c1C,.,7.3,12.8
CCCC(CCC)C(=O)Nc1cccc(C(=O)O)c1,19.3,11.7,3.7
Cc1cccn2c(=O)c3cc(C(=O)N4CCc5ccccc5C4)n(C)c3nc12,-30.9,-12.1,0.7
O=C(CCCCCCCC(=O)NCC1CCCO1)NCC1CCCO1 (centres undefined),-5.4,.,.
COc1ccc(OCCn2cc(/C(N)=N/O)c3ccccc32)cc1,.,8.1,5.2
CCOC(=O)/C(=C\c1ccc([N+](=O)[O-])o1)NC(=O)c1ccccc1,.,-11.6,18.7
CCn1nc(CC(=O)Nc2nnc(CC(=O)N3CCOCC3)s2)c2ccccc2c1=O,-2.8,4.8,-5.2
Cc1cc(NC(=O)C(C)C)ncc1NC(=O)Cc1ccccc1,11.1,37.9*,0.9
CCSc1nnc(NC(=O)COc2ccc3ccccc3c2)s1,.,3.5,1.1
CN(CC(=O)O/N=C(\N)c1ccc([N+](=O)[O-])cc1)S(=O)(=O)c1ccccc1,.,-12.8,32.8
CCCC(=O)Nc1cc(C)c(NC(=O)Cc2ccccc2)cn1,16.2,.,.
SMILES,Yeast tox,FXIIa single,FXIa inh
Cc1ccc(C2C(/C=C3/SC(=S)NC3=O)=C(c3cccs3)Oc3ccccc32)cc1 (centres undefined),.,19.9,2.4
O=C(CCCN1C(=O)c2ccccc2C1=O)NCC1CCCO1 (centres undefined),0.7,-11.1,44.1*
CC(c1ccccc1)n1cc(C(=O)NCc2ccccn2)nn1 (centres undefined),.,7.5,4.2
CCOC(=O)COc1ccc(S(=O)(=O)Nc2ccc(C)cc2)cc1,.,11.2,2.0
O=C(COc1cccc2ccccc12)Nc1nc2ccccc2[nH]1,30.0*,6.7,6.3
CN(C)CCCn1c(-c2ccccc2)nc(=S)c2c1CCCC2,.,8.2,-13.2
COc1cccc(C2CC(c3cccs3)=NN2C(=O)CSC2=NN3CCCC(=O)N=C3S2)c1OC (centres undefined),.,4.3,2.4
O=C(NCC1CCCO1)c1ccc(NC(=O)C2CCCCC2C(=O)O)cc1 (centres undefined),.,5.9,-2.6
Cc1ccc(N(CC(=O)NCc2ccc(F)cc2)S(=O)(=O)c2cccs2)cc1,.,8.5,9.3
Cc1ccc(NS(=O)(=O)c2ccc(OCC(=O)N3CCOCC3)cc2)cc1,9.2,8.1,99.4*
C/C(N)=C(/C#N)C(=O)COC(=O)C1CCC(C(C)(C)C)CC1 (centres undefined),.,6.5,-5.0
COC(=O)c1sc(NC(=O)CC(C)C)c(C(=O)OC)c1C,.,6.0,43.3*
COc1nc2c(C)cccc2cc1-c1noc(-c2ccncc2)n1,-7.5,.,.
CCOC(=O)N=S(=O)(Oc1ccc([N+](=O)[O-])cc1)c1ccccc1 (centres undefined),.,6.3,43.5*
Cc1ccc(NC(=O)C2(S(=O)(=O)c3ccc(C)cc3)CC2)cc1,-12.3,30.1*,0.3
CCOc1cc(S(=O)(=O)N(Cc2ccccc2)Cc2ccccc2)c(OCC)cc1-n1cnnn1,.,2.4,44.7*
CCn1c(Sc2nc(C)nc3scc(-c4cccs4)c23)n[nH]c1=O,46.2*,.,.
O=C(c1ccc(F)cc1)N1CCC(O)(c2cccnc2)CC1,1.6,.,.
CC(CC(=O)Nc1nc2ccccc2[nH]1)c1ccccc1 (centres undefined),13.7,-10.0,12.4
Clc1ccc(Nc2nc(-c3cccnc3)cs2)cc1,5.4,-0.4,3.4
Cc1cc(Cn2ccnc2)c(C)cc1Cn1ccnc1,.,7.4,5.2
COC(=O)c1ccc(NC(=O)c2ccccc2SC)cc1,.,6.7,0.6
